Results collected from several papers.
Lines come from different studies, so protocols differ.
Target: 5-hydroxytryptamine receptor 1A (HTR1A, Homo sapiens, UniProt P08908)
Sequence (P08908 1-422, as in one of the studies): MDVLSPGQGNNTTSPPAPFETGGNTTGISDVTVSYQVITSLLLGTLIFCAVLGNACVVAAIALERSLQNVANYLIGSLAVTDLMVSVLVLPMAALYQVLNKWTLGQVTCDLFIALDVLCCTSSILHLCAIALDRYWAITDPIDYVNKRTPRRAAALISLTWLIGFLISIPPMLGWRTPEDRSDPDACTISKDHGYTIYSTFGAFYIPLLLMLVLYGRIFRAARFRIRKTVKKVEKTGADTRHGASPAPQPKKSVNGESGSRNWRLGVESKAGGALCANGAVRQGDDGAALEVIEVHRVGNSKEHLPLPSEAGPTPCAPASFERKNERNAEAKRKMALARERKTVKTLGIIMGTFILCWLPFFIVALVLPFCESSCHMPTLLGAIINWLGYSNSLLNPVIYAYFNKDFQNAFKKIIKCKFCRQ

| SMILES | read-out | technique | measurement | value |
| --- | --- | --- | --- | --- |
| CCCC[C@H](NC(=O)[C@H](C)c1c(C)[nH]c2ccc(O)cc12)c1ncc(-c2cc3ccccc3nc2OC)[nH]1 | cell-free assay | – | Ki | 2080 nM |
| CCCCN1CCC(COC(=O)c2ccc(N)c(OCF)c2)CC1 | cell-free assay | radioligand | Ki | > 10000 nM |
| CN1CCCCC1CCN1c2ccccc2Sc2ccc([S+](C)[O-])cc21 (stereo not drawn) | ligand displacement | radioligand | IC50 | 33.1 nM |
| CCNC(=O)c1cc2c(N3CCOC[C@@H]3C)ccnc2[nH]1 | cell-free assay | radioligand | Ki | > 10000 nM |
| C[C@@H]1Cc2ccccc2N1C(=O)NCCCCN(C)[C@@H]1Cc2cccc3[nH]c(=O)n(c23)C1 | ligand displacement | radioligand | Ki | 33.2 nM |
| COc1ccccc1N1CCN(CCCCOc2ccc3c(c2)NC(=O)CC3)CC1 | ligand displacement | radioligand | Ki | 0.28 nM |
| CN(CCCCNC(=O)c1cc2ccccc2[nH]1)[C@@H]1Cc2cccc3[nH]c(=O)n(c23)C1 | ligand displacement | radioligand | Ki | 127 nM |
| CCOc1c(O)cc(Br)c2c1CN1CCc3cc(OCC(F)F)c(O)cc3[C@@H]1C2 | cell-free assay | radioligand | Ki | 334 nM |
| O=C1c2ccccc2CCN1CCCCN1CCN(c2cccc(Cl)c2Cl)CC1 | ligand displacement | radioligand | Ki | 1.5 nM |
